Compounds with a hit are over-represented: about 3.7% of the library has one in this group of screens.
ROMK primary – ROMK potassium channel modulators, primary screen, cell-based, thallium flux, MLSMR library; Tet-inducible ROMK, thallium flux fluorescence; actives lie on both sides; ATP-sensitive inward rectifier potassium channel 1 (Homo sapiens), P48048; B-score at 10 µM; 130,000 compounds, 2% hits;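 active = signal ratio slope over the read window, or its plate-corrected B-score, at least 3 SD from the plate mean, either direction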;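 note: B-score of the F/F0 ratio slope over 7 to 12 s after thallium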
bCat nuc transl – modulators of beta-catenin nuclear translocation, primary screen, imaging, HeLa cells, immunofluorescence, high-content; 190,000 compounds, 0.3% hits; nuclear translocation activity, % at 5 µM;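 active = nuclear translocation activity above 50% at 5 µM, with a well cell count of 50 or more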;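 note: per-cell ratio of nuclear to cytoplasmic median beta-catenin stain intensity; plate controls were DMSO negative control for no effect and GSK-3 inhibitor IX positive control for full effect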
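System: Human HeLa cells, endogenous beta-catenin | Compound dosing: 5 µM primary, 0.02–20 µM confirmation | Timing: 24 h compound exposure at 37°C, 5% CO2 | Measured by: Fluorescence imaging of beta-catenin antibody stain plus DAPI | Read-out basis: % activation of per-cell nuclear versus cytoplasmic median beta-catenin signal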
MT stabilizer – microtubule stabilizers in HeLa cells, primary screen, imaging, high-content imaging; HeLa tubulin immunostaining HCS, 24 h; share of cells brighter than vehicle mean+2SD; % tubulin-high responders, % at 10 µM; 200,000 compounds, 0.83% hits;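 active = plate Z-score above 3 for both tubulin-high and condensed-nucleus cell shares, with cell loss under 80%, at 10 µM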;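 note: anti alpha tubulin signal scored within the nucleus-defined area of each cell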
Cl transport mod – KCC2 cotransporter modulators, thallium flux, primary screen, cell-based, HEK293 KCC2, FluoZin-2 fluorescence, MLSMR | KCC2 cells, thallium flux FluoZin-2 fluorescence | AID 1456, 2008 | 190,000 compounds, 2.2% hits | B-score of Tl+ flux slope (higher = more flux/activation; lower = inhibition) at 10 µM | Solute carrier family 12 member 5 (Homo sapiens), Q9H2X9;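 active = thallium flux slope and its plate-corrected score both differing from the plate sample mean at a set confidence after two filtering rounds, in either direction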;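 note: slope of fluorescence scaled to starting intensity during 10 to 20 s after thallium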
Target sequence (Q9H2X9 whole entry, looked up): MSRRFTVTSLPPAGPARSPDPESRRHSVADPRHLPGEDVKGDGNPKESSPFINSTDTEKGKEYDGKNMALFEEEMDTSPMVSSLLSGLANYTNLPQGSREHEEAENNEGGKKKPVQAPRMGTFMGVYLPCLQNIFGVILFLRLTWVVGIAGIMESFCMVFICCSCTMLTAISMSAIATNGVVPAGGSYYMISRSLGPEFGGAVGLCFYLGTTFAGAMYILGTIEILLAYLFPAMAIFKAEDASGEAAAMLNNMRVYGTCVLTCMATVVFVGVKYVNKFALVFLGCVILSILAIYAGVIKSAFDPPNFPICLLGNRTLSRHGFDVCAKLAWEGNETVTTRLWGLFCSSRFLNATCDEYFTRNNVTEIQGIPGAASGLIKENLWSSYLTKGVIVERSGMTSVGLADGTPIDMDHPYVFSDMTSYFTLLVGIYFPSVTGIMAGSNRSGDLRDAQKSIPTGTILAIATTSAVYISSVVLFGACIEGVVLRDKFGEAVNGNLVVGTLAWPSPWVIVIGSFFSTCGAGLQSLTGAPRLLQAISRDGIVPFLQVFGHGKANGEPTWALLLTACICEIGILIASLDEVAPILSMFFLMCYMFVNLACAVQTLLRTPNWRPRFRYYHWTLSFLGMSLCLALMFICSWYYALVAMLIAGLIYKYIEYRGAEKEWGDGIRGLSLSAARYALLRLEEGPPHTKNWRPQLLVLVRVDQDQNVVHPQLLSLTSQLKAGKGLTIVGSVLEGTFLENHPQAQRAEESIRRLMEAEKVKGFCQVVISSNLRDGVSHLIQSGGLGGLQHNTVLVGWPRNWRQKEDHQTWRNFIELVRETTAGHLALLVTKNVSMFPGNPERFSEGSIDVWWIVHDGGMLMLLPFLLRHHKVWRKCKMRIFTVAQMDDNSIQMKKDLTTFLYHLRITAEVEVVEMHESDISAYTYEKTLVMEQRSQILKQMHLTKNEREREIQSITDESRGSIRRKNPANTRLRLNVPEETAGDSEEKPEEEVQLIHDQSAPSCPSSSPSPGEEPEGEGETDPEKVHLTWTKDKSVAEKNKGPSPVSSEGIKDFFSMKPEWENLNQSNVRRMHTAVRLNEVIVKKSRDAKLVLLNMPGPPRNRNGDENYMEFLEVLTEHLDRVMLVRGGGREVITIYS
Redox H2O2 prof – compounds producing H2O2 with reducing agent – biochemical, NIH compound library profiling, artefact control for MLSCN library redox annotation, primary screen. DTT-dependent redox cycling H2O2, phenol red/HRP absorbance; 100% = 100 µM peroxide control, 0% = buffer. 200,000 compounds, 0.03% hits. activation, % at 10 µM;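 active = activation of at least 50% relative to the plate's high and low controls in the primary single-dose screen; inactive = activation below 50%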;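 note: compound incubated with DTT at 0.8 mM final as the reducing agent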
* = called active by the depositor; / = no result given.

SMILES | ROMK primary | bCat nuc transl | MT stabilizer | Cl transport mod | Redox H2O2 prof
CS(=O)(=O)NNC(=O)c1sccc1OCc1ncc(C(F)(F)F)cc1Cl | / | 0 | / | 0.57 | /
O=C(NC(=S)Nc1ccccc1)c1cc(-c2ccccc2)nc2ccccc12 | / | 1 | 4 | 18* | -3
COc1cccc(OC2OC3COC(C)(C)OC3C(O)C2NC(C)=O)c1 (configuration not stated) | 0.16 | 3 | 3 | 0.17 | -1
O=C(CSc1nc(-c2ccco2)cc(C(F)(F)F)n1)Nc1ccc2c(c1)OCO2 | 0.081 | 3 | 29* | -1.6 | 0
C/C(=N\NC(=O)C1CC1)c1cccs1 | -0.93 | / | 5 | 0.24 | 0
CN1C[C@@H]2C[C@@H](C3=Cc4cc(Cl)ccc4OC3)N3CCC[C@@]23C1=O | -0.39 | -2 | 2 | -0.33 | 0
O=C(O)C1CCCCC1C(=O)NCc1ccc(Cl)c(Cl)c1 (configuration not stated) | 0.089 | 1 | 1 | -1.3 | -1
O=C(COc1ccccc1Cl)NC(=O)NC1CCCC1 | / | 0 | 1 | / | -1
CCC(c1nnc(SCC(=O)Nc2ccc(Cl)cc2C(F)(F)F)n1C1CCCCC1)N(C)C (configuration not stated) | / | 0 | 7 | -0.85 | 1
NN=C1c2cc([N+](=O)[O-])ccc2-c2ccc([N+](=O)[O-])cc21 | 0.4 | 0 | 6 | 0.58 | -1
COc1cc(/C=N/NC(=O)c2ccccc2Cl)ccc1Oc1ccc([N+](=O)[O-])cn1 | 0.23 | 2 | 17* | -1.1 | -1
C=CCN(CC=C)C(=S)NC(=O)c1ccc(C)c(Br)c1 | / | 0 | 1 | 45* | 0
Cc1ccc(S(=O)(=O)N2CCC(C(=O)N3Cc4ccccc4C3)CC2)cc1 | / | -6 | 1 | -0.13 | 1
O=C(CO/N=C/c1ccc(OC(F)F)cc1)NC1CCCC1 | -0.99 | -4 | 5 | -0.52 | 0
Cc1ccc2nc(NC(=S)NC(=O)c3cccs3)sc2c1 | / | 0 | 2 | 9.2* | 1
O=C(O)CCC(=O)N1CCN(c2ncccn2)CC1 | / | 1 | / | 0.39 | /
CCCn1c(O)c(N=NC(=O)c2ccco2)c2ccccc21 | -0.59 | / | 7 | 18* | -1
O=C(N[C@@H](Cc1ccccc1)C(=O)NC1CCCCCC1)c1ccco1 | -0.26 | / | 3 | 0.58 | 0
CC(=O)Nc1ccc(S(=O)(=O)NC2(C(F)(F)F)C(=O)Nc3c2c(=O)[nH]c(=O)n3Cc2cccnc2)cc1 (configuration not stated) | -0.45 | -3 | 2 | / | 1
Cc1cccc(NC(=S)NC(=O)c2cccs2)n1 | / | -1 | 1 | 18* | 0
COc1ccc(C2=NN(CC(=O)Nc3cc(C)ccc3C)C(=O)CC2)cc1 | -1.4 | 0 | / | 0.19 | /
Cc1cc(C)c2c(c1)-c1c(ssc1=S)C(C)(C)N2C(=O)CSc1nncn1C | / | -1 | 18* | -0.25 | 1
COCCCNC(=O)[C@H](CSCc1ccccc1)N1Cc2ccccc2C1=O | / | -2 | / | -2.2 | /
Cc1nn(-c2ccc(F)cc2)c(Cl)c1/C=C1\C(=O)Nc2ccccc21 | -0.0025 | 1 | 22* | -0.92 | 0
CCn1c(C)nc2cc(C(=O)NNC(=S)Nc3ccc(OC)cc3)ccc21 | 0.1 | -2 | 2 | -0.38 | 0
SMILES | ROMK primary | bCat nuc transl | MT stabilizer | Cl transport mod | Redox H2O2 prof
Cc1cccc2cc3c(N)c(C(=O)N4CCc5ccccc54)sc3nc12 | -0.14 | 12 | 12* | 0.19 | 0
CCN1C(=O)/C(=C/c2ccc(C)s2)SC1=Nc1ccc(OC)cc1 | 0.47 | 5 | 33* | -1.4 | -9
Cc1ccc2nc(NC(=O)c3cccs3)sc2c1 | 1.6 | / | 3 | 1.4 | 0
O=C1CSC(c2ccc(Cl)cc2)N1Nc1nc(N2CCOCC2)nc(N2CCOCC2)n1 (configuration not stated) | 0.14 | -3 | 3 | 0.73 | -1
COc1cc2c(cc1OC)CN(C(C)C(=O)N1CCc3ccccc31)CC2 (configuration not stated) | 0.75 | / | 47* | 0.74 | 1
Cn1ncc2cc(NC(=S)NC(=O)c3ccccc3)ccc21 | / | / | 1 | 4.2* | 1
CCN(CC)C(=S)Oc1ccc(Cl)cc1Cl | / | -1 | / | -0.57 | /

Screening data as filed in PubChem.
